Among the data in ChEMBL document CHEMBL4152384, “Pyrtriazoles, a Novel Class of Store-Operated Calcium Entry Modulators: Discovery, Biological Profiling, and in Vivo Proof-of-Concept Efficacy in Acute Pancreatitis” (J Med Chem, 2018) are Activity and inhibition values, retold here.

Molecules are shown by their SMILES. Active and inactive are the calls of the source. No cut-off for these calls is given here.

For test [1], the system named is Jurkat. Briefly: Induction of store-operated calcium entry in human Jurkat cells assessed as induction of store-operated calcium entry by measuring increase in slope at 0.3 to 10 uM preincubated for 30 mins followed by tBhQ-mediated Ca2+ depletion and Ca2+ re-addition to extracellular solution measured for 600 secs by Fluo-4 AM-based fluorometric assay relative to control. It counts as cell-based.

In test [2] the test system is Jurkat. The test can be described thus: Induction of store-operated calcium entry in human Jurkat cells assessed as induction of store-operated calcium entry by measuring increase in AUC of calcium entry at 0.3 to 10 uM preincubated for 30 mins followed by tBhQ-mediated Ca2+ depletion and Ca2+ re-addition to extracellular solution measured for 600 secs by Fluo-4 AM-based fluorometric assay relative to control. It counts as cell-based.

The subject of test [3] is Jurkat. Briefly: Induction of store-operated calcium entry in human Jurkat cells assessed as induction of store-operated calcium entry at 10 uM preincubated for 30 mins followed by tBhQ-mediated Ca2+ depletion and Ca2+ re-addition to extracellular solution measured for 800 secs by Fluo-4 AM-based fluorometric assay relative to control. It counts as cell-based.
For test [4], the target named is T1, Stromal interaction molecule 1 & 2/Calcium release-activated calcium channel protein 1 (Mus musculus) (UniProt Q8BWG9+P70302+P83093). Briefly: Modulation of STIM1/STIM2/Orai1 in mouse BV2 cells assessed as induction of store-operated calcium entry at 10 uM preincubated for 30 mins followed by tBhQ-mediated Ca2+ depletion and Ca2+ re-addition to extracellular solution measured for 800 secs by Fluo-4 AM-based fluorometric assay relative to control. It counts as cell-based. In outline:
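Microplate Fluo-4 assay in mouse microglial BV-2 cells. Stores emptied with tBhQ (50 μM) in presence of compound (10 μM); extracellular Ca2+ re-added after 600 s and intracellular Ca2+ read fluorimetrically; SOCE expressed versus control.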

Test [5] concerns the target ORAI1/STIM1 (Homo sapiens) (UniProt Q96D31+Q13586). The test can be described thus: Modulation of Orai1/STIM1 (unknown origin) expressed in HEK cells assessed as potentiation of store-operated calcium currents in presence of 20 mM BAPTA by patch clamp assay relative to control. Format: cell-based. In outline:
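Whole-cell ISOC recorded in Hek cells stably overexpressing Orai1 and transiently expressing STIM1; internal solution strongly buffered with 20 mM BAPTA; compound at 10 μM versus untreated control.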
(In general: The patch-clamp technique gives a direct electrical read-out from membranes.)

Test [6] deals with T2, Short transient receptor potential channel 1 & 3/Stromal interaction molecule 1/Calcium release-activated calcium channel protein 1 (Homo sapiens) (UniProt Q96D31+Q13507+Q13586+P48995). Briefly: Modulation of TRPC1/TRPC3/STIM1/Orai1 in HEK cells assessed as induction of store-operated calcium entry by measuring residual activity at 10 uM in presence of shTRPC1 preincubated for 30 mins followed by tBhQ-mediated Ca2+ depletion and Ca2+ re-addition to extracellular solution measured for 600 secs by Fluo-4 AM-based fluorometric assay relative to control. Format: cell-based.

For a further test, the species on record is Homo sapiens. The test can be described thus: Modulation of Orai1/STIM1 (unknown origin) expressed in HEK cells assessed as potentiation of store-operated calcium currents by measuring reduction in time constant of channel activation in presence of 20 mM BAPTA and 150 nM Ca2+ containing internal solution by patch clamp assay relative to control. Format: cell-based.

The target in test [7] is Calcium release-activated calcium channel protein 1 (Mus musculus) (UniProt Q8BWG9). The test can be described thus: Modulation of Orai1 in Stim1-/1 and Stim2-/- MEF cells assessed as induction of store-operated calcium entry by measuring residual activity at 10 uM preincubated for 30 mins followed by tBhQ-mediated Ca2+ depletion and Ca2+ re-addition to extracellular solution measured for 600 secs by Fluo-4 AM-based fluorometric assay relative to control. It counts as cell-based.

Test [8] addresses T1, Stromal interaction molecule 1 & 2/Calcium release-activated calcium channel protein 1 (Mus musculus). The test can be described thus: Modulation of STIM1/STIM2/Orai1 in mouse BV2 cells assessed as induction of store-operated calcium entry by measuring increase in slope at 0.3 to 10 uM preincubated for 30 mins followed by tBhQ-mediated Ca2+ depletion and Ca2+ re-addition to extracellular solution measured for 600 secs by Fluo-4 AM-based fluorometric assay relative to control. Format: cell-based.

In test [9] the test system is voltage-gated calcium channel (Mus musculus). The test can be described thus: Antagonist activity at voltage-gated calcium channels in C57/BL6 mouse cerebellar granule cells assessed as inhibition of KCl-induced voltage dependent calcium entry at 10 uM by fura-2-based assay.
For test [10], the target named is T2, Short transient receptor potential channel 1 & 3/Stromal interaction molecule 1/Calcium release-activated calcium channel protein 1 (Homo sapiens). The test can be described thus: Modulation of TRPC1/TRPC3/STIM1/Orai1 in HEK cells assessed as induction of store-operated calcium entry by measuring residual activity at 10 uM preincubated for 30 mins followed by tBhQ-mediated Ca2+ depletion and Ca2+ re-addition to extracellular solution measured for 600 secs by Fluo-4 AM-based fluorometric assay relative to control. Format: cell-based.

The target in test [11] is T1, Stromal interaction molecule 1 & 2/Calcium release-activated calcium channel protein 1 (Mus musculus). The test can be described thus: Modulation of STIM1/STIM2/Orai1 in mouse BV2 cells assessed as induction of store-operated calcium entry by measuring residual activity at 10 uM preincubated for 30 mins followed by tBhQ-mediated Ca2+ depletion and Ca2+ re-addition to extracellular solution measured for 600 secs by Fluo-4 AM-based fluorometric assay relative to control. It counts as cell-based.

In test [12] the target is T2, Short transient receptor potential channel 1 & 3/Stromal interaction molecule 1/Calcium release-activated calcium channel protein 1 (Homo sapiens). Briefly: Modulation of TRPC1/TRPC3/STIM1/Orai1 in HEK cells assessed as induction of store-operated calcium entry by measuring increase in slope at 0.3 to 10 uM preincubated for 30 mins followed by tBhQ-mediated Ca2+ depletion and Ca2+ re-addition to extracellular solution measured for 600 secs by Fluo-4 AM-based fluorometric assay relative to control. It counts as cell-based.

Test [13] shares this target. Briefly: Modulation of TRPC1/TRPC3/STIM1/Orai1 in HEK cells assessed as induction of store-operated calcium entry by measuring increase in peak amplitude at 0.3 to 10 uM preincubated for 30 mins followed by tBhQ-mediated Ca2+ depletion and Ca2+ re-addition to extracellular solution measured for 600 secs by Fluo-4 AM-based fluorometric assay relative to control. Format: cell-based.

Test [14] deals with Jurkat. The test can be described thus: Induction of store-operated calcium entry in human Jurkat cells assessed as induction of store-operated calcium entry by measuring increase in peak amplitude at 0.3 to 10 uM preincubated for 30 mins followed by tBhQ-mediated Ca2+ depletion and Ca2+ re-addition to extracellular solution measured for 600 secs by Fluo-4 AM-based fluorometric assay relative to control. It counts as cell-based.

Test [15] addresses T2, Short transient receptor potential channel 1 & 3/Stromal interaction molecule 1/Calcium release-activated calcium channel protein 1 (Homo sapiens). The test can be described thus: Modulation of TRPC1/TRPC3/STIM1/Orai1 in HEK cells assessed as induction of store-operated calcium entry by measuring increase in AUC of calcium entry at 0.3 to 10 uM preincubated for 30 mins followed by tBhQ-mediated Ca2+ depletion and Ca2+ re-addition to extracellular solution measured for 600 secs by Fluo-4 AM-based fluorometric assay relative to control. It counts as cell-based.

Test [16] concerns the target T1, Stromal interaction molecule 1 & 2/Calcium release-activated calcium channel protein 1 (Mus musculus). Briefly: Modulation of STIM1/STIM2/Orai1 in mouse BV2 cells assessed as induction of store-operated calcium entry by measuring increase in AUC of calcium entry at 0.3 to 10 uM preincubated for 30 mins followed by tBhQ-mediated Ca2+ depletion and Ca2+ re-addition to extracellular solution measured for 600 secs by Fluo-4 AM-based fluorometric assay relative to control. It counts as cell-based.

The subject of test [17] is voltage-gated calcium channel (Mus musculus). Briefly: Antagonist activity at voltage-gated calcium channels in C57/BL6 mouse cerebellar granule cells assessed as inhibition of KCl-induced voltage dependent calcium entry at 10 uM by fura-2-based assay. This is another data set of the same source.

T2 sequence (P48995 whole entry partner): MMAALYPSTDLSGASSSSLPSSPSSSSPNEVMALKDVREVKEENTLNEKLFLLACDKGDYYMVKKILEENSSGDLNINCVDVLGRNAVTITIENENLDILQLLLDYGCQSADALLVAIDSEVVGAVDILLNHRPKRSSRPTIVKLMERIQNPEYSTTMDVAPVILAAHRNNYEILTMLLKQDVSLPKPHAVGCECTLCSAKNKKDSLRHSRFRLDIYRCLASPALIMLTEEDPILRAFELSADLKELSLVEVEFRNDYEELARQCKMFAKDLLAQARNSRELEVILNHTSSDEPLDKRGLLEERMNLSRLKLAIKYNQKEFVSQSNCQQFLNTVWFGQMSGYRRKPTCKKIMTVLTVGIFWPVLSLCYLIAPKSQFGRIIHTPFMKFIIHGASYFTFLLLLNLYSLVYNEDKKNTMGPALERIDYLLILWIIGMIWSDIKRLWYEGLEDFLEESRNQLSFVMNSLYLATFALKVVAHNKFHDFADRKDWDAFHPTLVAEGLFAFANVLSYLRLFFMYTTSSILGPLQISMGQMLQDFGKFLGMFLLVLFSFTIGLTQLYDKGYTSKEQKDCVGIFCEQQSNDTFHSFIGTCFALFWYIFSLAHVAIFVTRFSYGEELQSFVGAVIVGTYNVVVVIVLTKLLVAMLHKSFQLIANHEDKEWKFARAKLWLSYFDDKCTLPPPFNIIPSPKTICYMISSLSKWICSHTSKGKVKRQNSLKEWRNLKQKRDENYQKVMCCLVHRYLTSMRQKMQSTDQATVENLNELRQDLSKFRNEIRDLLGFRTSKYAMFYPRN
T2 sequence (Q13507 whole entry partner): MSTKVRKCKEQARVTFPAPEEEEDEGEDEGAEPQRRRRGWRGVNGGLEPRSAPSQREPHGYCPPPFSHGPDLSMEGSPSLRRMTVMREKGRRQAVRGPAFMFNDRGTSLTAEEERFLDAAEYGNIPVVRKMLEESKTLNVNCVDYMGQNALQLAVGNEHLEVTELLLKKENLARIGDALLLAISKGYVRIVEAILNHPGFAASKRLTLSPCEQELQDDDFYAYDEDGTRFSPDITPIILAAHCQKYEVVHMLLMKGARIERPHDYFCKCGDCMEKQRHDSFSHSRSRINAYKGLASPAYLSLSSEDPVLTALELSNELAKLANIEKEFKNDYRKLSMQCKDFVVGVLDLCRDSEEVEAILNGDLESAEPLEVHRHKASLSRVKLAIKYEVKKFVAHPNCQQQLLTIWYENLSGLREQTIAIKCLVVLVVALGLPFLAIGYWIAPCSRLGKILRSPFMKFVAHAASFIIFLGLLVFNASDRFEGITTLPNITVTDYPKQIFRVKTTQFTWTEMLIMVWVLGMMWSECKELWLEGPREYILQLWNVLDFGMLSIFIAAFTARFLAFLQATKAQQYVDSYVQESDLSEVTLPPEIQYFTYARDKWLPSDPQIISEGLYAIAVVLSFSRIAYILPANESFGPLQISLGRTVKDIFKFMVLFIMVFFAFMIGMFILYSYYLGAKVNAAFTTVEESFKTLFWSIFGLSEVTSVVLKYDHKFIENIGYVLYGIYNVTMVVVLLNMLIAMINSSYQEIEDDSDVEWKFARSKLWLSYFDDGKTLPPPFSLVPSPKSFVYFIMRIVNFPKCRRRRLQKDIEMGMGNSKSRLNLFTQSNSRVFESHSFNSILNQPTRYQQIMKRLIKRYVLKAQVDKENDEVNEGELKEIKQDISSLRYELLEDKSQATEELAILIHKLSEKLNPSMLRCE
T2 sequence (Q13586 23-685 partner limits assumed): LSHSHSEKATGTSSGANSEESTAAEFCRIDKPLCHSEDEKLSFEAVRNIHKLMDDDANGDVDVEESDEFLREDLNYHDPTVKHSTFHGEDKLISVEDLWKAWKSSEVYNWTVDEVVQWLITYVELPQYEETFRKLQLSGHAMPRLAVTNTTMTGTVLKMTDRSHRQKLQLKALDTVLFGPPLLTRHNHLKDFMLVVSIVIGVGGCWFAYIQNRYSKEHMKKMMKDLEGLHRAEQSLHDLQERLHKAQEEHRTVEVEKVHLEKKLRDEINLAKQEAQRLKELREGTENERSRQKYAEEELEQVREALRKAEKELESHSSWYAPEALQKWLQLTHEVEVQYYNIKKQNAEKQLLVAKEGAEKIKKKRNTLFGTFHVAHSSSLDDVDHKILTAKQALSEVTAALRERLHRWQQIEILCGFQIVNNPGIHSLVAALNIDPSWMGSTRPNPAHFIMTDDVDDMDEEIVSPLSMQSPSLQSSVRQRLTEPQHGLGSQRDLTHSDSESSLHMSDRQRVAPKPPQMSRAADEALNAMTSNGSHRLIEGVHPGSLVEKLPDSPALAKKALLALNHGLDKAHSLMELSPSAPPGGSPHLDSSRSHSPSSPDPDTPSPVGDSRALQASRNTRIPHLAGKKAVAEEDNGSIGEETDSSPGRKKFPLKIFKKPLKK
T2 sequence (Q96D31 whole entry): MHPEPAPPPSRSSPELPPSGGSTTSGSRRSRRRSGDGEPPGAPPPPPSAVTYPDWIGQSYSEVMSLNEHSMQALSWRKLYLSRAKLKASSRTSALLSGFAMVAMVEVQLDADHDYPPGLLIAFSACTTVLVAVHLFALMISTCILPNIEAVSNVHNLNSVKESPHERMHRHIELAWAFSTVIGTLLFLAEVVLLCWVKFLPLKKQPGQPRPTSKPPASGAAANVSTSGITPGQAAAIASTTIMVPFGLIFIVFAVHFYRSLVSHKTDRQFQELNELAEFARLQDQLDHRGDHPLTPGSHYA
Chain of ORAI1/STIM1 (Homo sapiens) (Q13586 23-685 partner limits assumed): as the sequence (Q13586 23-685 partner limits assumed) above
Chain of ORAI1/STIM1 (Homo sapiens) (Q96D31 whole entry): as the sequence (Q96D31 whole entry) above
Chain of Calcium release-activated calcium channel protein 1 (Mus musculus) (Q8BWG9 whole entry): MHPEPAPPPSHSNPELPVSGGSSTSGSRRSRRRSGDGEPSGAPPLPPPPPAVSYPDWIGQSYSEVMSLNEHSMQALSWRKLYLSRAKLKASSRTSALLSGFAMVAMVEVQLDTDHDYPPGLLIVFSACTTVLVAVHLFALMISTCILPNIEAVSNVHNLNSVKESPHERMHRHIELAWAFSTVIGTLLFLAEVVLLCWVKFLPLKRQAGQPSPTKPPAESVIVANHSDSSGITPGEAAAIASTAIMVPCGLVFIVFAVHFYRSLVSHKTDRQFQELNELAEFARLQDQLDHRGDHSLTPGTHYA

Consider `O=C(O)c1ccc(-c2cn(-c3ccc(-n4nc(C(F)(F)F)cc4C(F)(F)F)cc3)nn2)cc1`, for which the outcome (in the test on Jurkat [1]; in the test on Jurkat [2]; in the test on Jurkat [3]; in test [4]; in test [5]; in test [6]) was Active. For the same compound, the outcome (in the test filed under Homo sapiens; in test [7]; in test [8]; in [12]; in [13]; in the test with Jurkat [14]) was Active. The result in test [15] and in test [16] was Active. In addition, the inhibition entry in [9] and in [17] was “inactive” each time. Moreover, the Activity in test [10] stood at 213%; in test [11] it was 198%.
